Bioassay records deposited in PubChem by Broad Institute.
Compounds with a hit are over-represented: about 3.8% of the library has one in this group of screens.
Xi reactivation = activators of X-chromosome reactivation in mouse fibroblasts. XiGFP mouse fibroblasts, % GFP-positive cells imaging, 3 d; cells co-treated with 5-aza-dC sensitizer; scaled so ellipticine positive control = 100%. activation, % at 7.58 µM. actives 0.055% (n = 360,000);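 active = mean normalized replicate activation at least 10% and every replicate at or above 10%; inconclusive = only one of the two criteria met; inactive = mean below 10% and not all replicates reach 10%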;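 note: 0% = median of on-plate neutral control wells and 100% = ellipticine 6 µM median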
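Material: XiGFP fibroblasts, SV40-immortalized; Buffer or medium: DMEM containing 5-aza-dC; Compound dosing: single point; Times: 3 days compound exposure.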
DENV2 CPE = inhibitors of DENV2 cytopathic effect; DENV2-infected cells, cytopathic effect rescue, plate reader; CPE inhibition, % at 9.99 µM; actives 1.7% (n = 350,000); in the data active = CPE inhibition above about 20%, passing the limit was not always enough; inconclusive = no clear call, values can overlap the other calls; tested in BHK-21 cells;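 note: 0% = median of neutral control wells and 100% = median of positive control wells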
SIRT5 block = inhibitors of human sirtuin-5 desuccinylase; Purified SirT5, succinyl-peptide AMC, trypsin-coupled fluorescence; inhibition, % at 15 µM; actives 1.1% (n = 330,000); in the data active = inhibition above about 15%; inconclusive = no clear call, values can overlap the other calls
Target sequence (Q9NXA8 whole entry, looked up): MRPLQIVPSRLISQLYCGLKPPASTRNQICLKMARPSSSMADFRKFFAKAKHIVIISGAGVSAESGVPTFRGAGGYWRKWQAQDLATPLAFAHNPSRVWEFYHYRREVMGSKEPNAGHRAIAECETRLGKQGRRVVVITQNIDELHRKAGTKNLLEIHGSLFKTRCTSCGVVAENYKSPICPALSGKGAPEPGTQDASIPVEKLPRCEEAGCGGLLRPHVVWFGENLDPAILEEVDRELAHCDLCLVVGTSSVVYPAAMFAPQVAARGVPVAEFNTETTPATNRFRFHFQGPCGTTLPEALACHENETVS
FGF22 binding-1 = FGF22 (human) thermal shift binding | AID 651658 | recombinant FGF22 thermal shift, SYPRO orange fluorescence; percent of sucrose octasulfate shift, DMSO zero | activity (Tm shift, normalised), % at 9.99 µM | actives 1.5% (n = 340,000) | Q9HCT0;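 active = mean Tm shift, scaled 0 neutral to 100 positive control, at about 1.3% or above, every replicate too, limit read from the data; inconclusive = no clear call, values can overlap the other calls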
Target sequence (Q9HCT0 whole entry, looked up): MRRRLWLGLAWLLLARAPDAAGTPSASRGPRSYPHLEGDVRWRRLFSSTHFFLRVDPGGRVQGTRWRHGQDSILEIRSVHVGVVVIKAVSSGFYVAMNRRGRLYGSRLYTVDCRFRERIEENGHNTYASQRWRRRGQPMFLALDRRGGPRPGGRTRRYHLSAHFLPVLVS
FN deposition inh = fibronectin deposition inhibition; actives 0.086% (n = 350,000); AH1F fibroblasts, Alexa488-fibronectin deposition fluorescence, overnight; AID 743247; inhibition, % at 12.6 µM;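 active = mean inhibition across replicates of 30% or more, regardless of how many single replicates reach that level; inconclusive = mean under 30% yet at least half of replicates reach 30%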;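 note: positive control wells lacked labelled fibronectin entirely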
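Assay system: AH1F fibroblast monolayer, labelled fibronectin deposition. Amount: 10000 cells per well. Also added: labelled fibronectin 24 nM. Compound: single-point pinned compound. Incubation: cell attachment 1 h, compound and FN exposure overnight. Detection: fluorescence after three HBSS washes, excitation 485 nm, emission 525 nm. Read-out: inhibition of fibronectin deposition signal.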
ARNT TACC3 PPI = ARNT/TACC3 interaction disruption; AlphaScreen His-ARNT PAS-B/GST-TACC3 binding, luminescence; TACC3 fragment carries E629A point mutation; Q9Y6A5; actives 0.66% (n = 390,000); inhibition, % at 9.99 µM;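 active = mean inhibition of replicates at least 50% and at least half of replicates each reaching 50%; inconclusive = half or more replicates reach 50% but mean below 50%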;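 note: 0% = complete ARNT plus TACC3 wells and 100% = ARNT alone without TACC3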
FGF22 binding-2 = FGF22 (human) binding in thermal shift | shares compounds with FGF22 binding-1 | thermal shift activity, °C (ΔTm) at 38 µM | AID 720646 | actives 2% (n = 1,000) | recombinant FGF22 thermal shift, SYPRO orange fluorescence;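 active = fitted rise in melting shift crosses a set limit at or below the top valid dose tested; inconclusive = flat fit at mid-level activity, or a poor quality fit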
SYPRO no-protein = compound-only SYPRO artifact for FGF22 binders. AC50, µM (highest dose often 38 µM). shares compounds with FGF22 binding-1. actives 2% (n = 1,000). AID 743019. compound-only SYPRO orange thermal shift counter-screen, no protein;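 active = rising signal whose fitted curve reaches the 0.54 level within the top valid dose, showing a melting point, actives reach about 13 µM in these data; inactive = the rest, including activity in the opposite direction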; note: value is where the raw curve crosses a fixed level and not half-maximal
* = called active by the depositor; i = inactive; ? = inconclusive; . = no result given; ! = repeats disagree; [ ] = remark or other dose.

SMILES | Xi reactivation | DENV2 CPE | SIRT5 block | FGF22 binding-1 | FN deposition inh | ARNT TACC3 PPI | FGF22 binding-2 | SYPRO no-protein
OC[C@H]1[C@@H](c2ccc(-c3cccnc3)cc2)[C@H]2CN(Cc3ccccn3)CCCCN21 | 0 | ? | -1 | 1.7* | -9 | 6 | -0.064 | i
COc1ccc2c3c([nH]c2c1)[C@H](CO)N(C(C)=O)CC31CN(C(=O)c2ccc3c(c2)OCO3)C1 | 0 | -2 | -2 | 26* | . | . | 0.056 | i
O=C(C[C@@H]1C[C@H]2c3cc(NC(=O)Cc4ccncc4)ccc3O[C@H]2[C@@H](CO)O1)NCC1CC1 | 0 | -1 | 0 | 0 | -1 | 3 | . | .
Cc1noc(C)c1S(=O)(=O)N(C)C[C@@H]1OCCCC[C@H](C)Oc2ccc(NC(=O)c3ccccc3)cc2C(=O)N([C@@H](C)CO)C[C@H]1C | 0 | -2 | 3 | 0 | . | -7 | . | .
CC(C)NC(=O)N(C)C[C@H]1Oc2ccc(NS(C)(=O)=O)cc2CC(=O)N(C)C[C@H]1C | 0 | . | . | . | 5 | . | . | .
CO[C@H]1CN(C)C(=O)c2ccc(NC(=O)Nc3ccccc3F)cc2OC[C@@H](C)N(C)C[C@@H]1C | 0 | 7 | -1 | 0 | -26 | -5 | . | .
C[C@@H]1CCCCO[C@H](CN(C)CC2CCCCC2)[C@H](C)CN([C@H](C)CO)C(=O)c2cc(NC(=O)Nc3ccc4c(c3)OCO4)ccc2O1 | 0 | 1 | 1 | 0 | . | 29 | . | .
Cc1ccc(C(=O)COC(=O)c2cc(Cl)nc3ccccc23)cc1 | . | . | . | . | -4 | -12 | . | .
O=C(C[C@H]1CC[C@@H]2[C@H](COC[C@H](O)CN2S(=O)(=O)c2cccc(F)c2)O1)Nc1ccccc1 | 0 | 3 | -3 | 2.0* | -1 | -5 | 0.13[42 µM] | i
CC(C)NC(=O)Nc1cccc2c1O[C@@H](CN(C)CC1CCCCC1)[C@H](C)CN([C@@H](C)CO)C2=O | 0 | ? | 4 | 0 | . | . | . | .
CN(NC1OC(=O)c2ccccc21)c1ncc(C(F)(F)F)cc1Cl (configuration not stated) | 0 | -6 | -4 | 28* | 6 | 2 | 0.003 | i
C[C@H]1CCCCO[C@@H](CN(C)CC2CCCCC2)[C@@H](C)CN([C@@H](C)CO)C(=O)c2cc(NS(=O)(=O)c3cccs3)ccc2O1 | 0 | -4 | 3 | 1 | . | 5 | . | .
Cc1nc2ccc(Br)cc2c(-c2ccccc2)c1C(=O)O | 0 | 4 | -1 | 29* | 0 | . | 0.11 | i
CC(NC(=S)NC(=O)c1ccccc1Br)c1ccccc1 (configuration not stated) | 0 | 1 | 1 | 0 | -3 | -3 | . | .
Nc1nc(O)c(Sc2ccccc2[N+](=O)[O-])c(=O)[nH]1 | 0 | 4 | -6 | 1.9* | 3 | -1 | 0.026 | i
CC(C)NC(=O)Nc1ccc2c(c1)C(=O)N([C@@H](C)CO)C[C@H](C)[C@@H](CN(C)CC1CCCCC1)OCCCC[C@H](C)O2 | 0 | 5 | 0 | 0 | -3 | -3 | . | .
C[C@@H]1CN([C@@H](C)CO)C(=O)c2cc(NC(=O)Cc3cn(C)c4ccccc34)ccc2O[C@H]1CN(C)S(C)(=O)=O | 0 | -6 | 2 | 2.6* | -9 | -1 | 0.11[42 µM] | i
O=C(N/N=C/c1ccc(-c2cccc([N+](=O)[O-])c2)o1)c1ccc([N+](=O)[O-])cc1 | 0 | -4 | -4 | 1.6* | -7 | 1 | -0.096 | i
CCCC#Cc1ccc2c(c1)O[C@H](CN(C)C(C)=O)[C@@H](C)CN([C@@H](C)CO)S2(=O)=O | -1 | 1 | 3 | 1.5* | -3 | 3 | 0.03 | i
CC(C)C[C@@H](CN(C)N=O)N(C[C@H](Cc1ccccc1)N(CCc1ccccc1)N=O)N=O | 0 | -2 | 10 | 1.6* | 8 | -1 | 0.029 | i
O=C(COC(=O)c1ccccc1Br)NCCC1=CCCCC1 | 0 | -9 | 1 | 24* | 6 | -4 | 0.053 | i
